Active and inactive are the calls of the source. No cut-off for these calls is given here.
What was measured:
[1] = target: T1, Choline O-acetyltransferase (Rattus norvegicus, UniProt P32738); assay: Inhibition of Holtzman rat brain choline acetyltransferase using [1-14C-acetyl]-CoA as substrate at 1 mM incubated 20 mins prior to substrate addition measured after 30 mins by liquid scintillation counting analysis; conditions: read-out: I50
T1 sequence (P32738 whole entry): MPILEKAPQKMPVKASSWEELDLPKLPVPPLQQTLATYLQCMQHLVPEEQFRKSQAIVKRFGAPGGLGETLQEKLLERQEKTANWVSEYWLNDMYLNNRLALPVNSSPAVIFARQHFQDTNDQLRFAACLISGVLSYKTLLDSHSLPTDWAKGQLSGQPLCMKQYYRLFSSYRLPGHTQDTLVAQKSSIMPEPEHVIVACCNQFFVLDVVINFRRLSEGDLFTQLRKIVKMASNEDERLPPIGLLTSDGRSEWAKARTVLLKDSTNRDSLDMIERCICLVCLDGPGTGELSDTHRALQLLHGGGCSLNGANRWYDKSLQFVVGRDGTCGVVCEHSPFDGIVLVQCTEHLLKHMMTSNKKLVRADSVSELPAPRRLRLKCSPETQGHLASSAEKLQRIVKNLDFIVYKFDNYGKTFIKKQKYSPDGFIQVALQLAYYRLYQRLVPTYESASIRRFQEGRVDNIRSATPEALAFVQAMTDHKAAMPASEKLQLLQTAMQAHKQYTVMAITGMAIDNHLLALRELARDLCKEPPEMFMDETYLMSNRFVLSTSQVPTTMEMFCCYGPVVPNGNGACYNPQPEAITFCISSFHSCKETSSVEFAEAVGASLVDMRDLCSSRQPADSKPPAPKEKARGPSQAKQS

[2] = species: Cavia porcellus; assay: Inhibition of choline acetyltransferase in guinea pig ileum assessed as blockade of electrically stimulated muscle contraction after 3 hrs; assay type: tissue-based
Outline: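 Guinea pig ileum on coaxial electrode in Tyrode solution, 37°C, 95% O2/5% CO2. Transmural stimulation: monophasic square pulses, 40 V supramaximal, 10 Hz, 0.5 ms, 1 s every 10 s. Contraction blockade gave ED50 with 95% confidence limits by Litchfield-Wilcoxon, N=20.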

[3] = target: T2, Choline O-acetyltransferase (Rattus norvegicus) (UniProt P32738); assay: Inhibition of Holtzman rat brain choline acetyltransferase using [1-14C-acetyl]-CoA as substrate at 1 mM treated with buffered solution at pH 7.4 for 3 to 60 mins prior to enzyme addition followed by 20 mins incubation prior to substrate addition […] by liquid scintillation counting analysis
T2 sequence (whole entry): T1 sequence (P32738 whole entry)

[4] = Stability in D2O by NMR spectroscopy; assay type: physicochemical
Outline: (§1)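 NMR spectra taken in D2O every 3 min for 1 hr. pH stayed at 9.0 (±0.5) throughout.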

[5] = tested on: Lithobates pipiens; assay: Inhibition of choline acetyltransferase in frog sciatic nerve-gastrocnemius muscle assessed as blockade of electrically stimulated muscle contraction at 10^-3 M incubated for 3 hrs followed by compound washout; assay type: tissue-based
Outline: (§2)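 Rana pipiens sciatic nerve-gastrocnemius (20-25 g frogs) in frog Ringer, 25°C, 95% O2/5% CO2. Nerve stimulated at 7 V, 0.5 ms, 250 Hz for 0.1 s every 10 s. Isometric contractions recorded, with washout after 10^-3 M exposure. ED50 with 95% confidence limits by Litchfield-Wilcoxon, N=16.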

[6] = Stability in Me2SO-d6 by NMR spectroscopy; assay type: physicochemical
[7] = Dissociation constant, pKa of the compound; assay type: physicochemical
[8] = target: T2, Choline O-acetyltransferase (Rattus norvegicus); assay: Uncompetitive inhibition of Holtzman rat brain choline acetyltransferase using acetyl-CoA as substrate at 0.2 mM incubated 20 mins prior to substrate addition measured after 30 mins by LB plot using liquid scintillation counting analysis
[9] = Stability in D2O assessed every 4 mins for 1 hr by NMR spectroscopy; assay type: physicochemical
[10] = target: T2, Choline O-acetyltransferase (Rattus norvegicus); assay: Inhibition of Holtzman rat brain choline acetyltransferase using [1-14C-acetyl]-CoA as substrate at 1 mM incubated in un-buffered water for 24 hrs by liquid scintillation counting analysis
Outline: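 Hydration product made by keeping compound in unbuffered water for 24 hr, then run at 1.0 mM in the standard rat brain ChAc radioassay: 20 min preincubation at 37°C, 0.065 mM [1-14C-acetyl]-CoA, 30 min, ion-exchange then scintillation counting.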

[11] = target: T2, Choline O-acetyltransferase (Rattus norvegicus); assay: Uncompetitive inhibition of Holtzman rat brain choline acetyltransferase using choline as substrate at 1 mM incubated 20 mins prior to substrate addition measured after 30 mins by LB plot using liquid scintillation counting analysis
[12] = target: T1, Choline O-acetyltransferase; assay: Inhibition of Holtzman rat brain choline acetyltransferase using [1-14C-acetyl]-CoA as substrate incubated 20 mins prior to substrate addition measured after 30 mins by liquid scintillation counting analysis; conditions: read-out: I50
Outline: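 ChAc extracted from Holtzman rat brain acetone powder in ice-cold pH 7.0 phosphate medium (NaCl, EDTA, cysteine, BSA), 9000 g supernatant. Extract preincubated with inhibitor 20 min at 37°C in pH 7.0 phosphate buffer with 150 mM NaCl, 0.05 mM neostigmine, 50 mM choline. Then [1-14C-acetyl]-CoA at 0.065 mM final, 30 min at 37°C. Acetylated product by sequential anion/cation exchange and scintillation counting.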

[13] = Stability in aqueous medium by NMR spectroscopy; assay type: physicochemical; conditions: buffer; outline: as §1
[14] = Stability of the compound assessed as autohydrolysis at 5 X 10^-3 M at pH 7.4; assay type: physicochemical; conditions: buffer, pH 7.4, 5000 µM
Outline: (§3)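 Autohydrolysis run at 25°C for 20 min in barbital buffer (1.5 mM sodium barbital, 0.3 mM KH2PO4, 150 mM NaCl), pH adjusted to give 7.3-7.6. Compound at 5.0 mM final, no enzyme. pH change tracked against an acrylic acid titration standard curve. Mean ± SEM, three experiments.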

[15] = target: Acetylcholinesterase (Homo sapiens, UniProt P22303); assay: Stability of the compound assessed as acetylcholinesterase (unknown origin)-mediated hydrolysis at 5 X 10^-3 M; assay type: ADME; conditions: 5000 µM
Sequence of Acetylcholinesterase (P22303 whole entry): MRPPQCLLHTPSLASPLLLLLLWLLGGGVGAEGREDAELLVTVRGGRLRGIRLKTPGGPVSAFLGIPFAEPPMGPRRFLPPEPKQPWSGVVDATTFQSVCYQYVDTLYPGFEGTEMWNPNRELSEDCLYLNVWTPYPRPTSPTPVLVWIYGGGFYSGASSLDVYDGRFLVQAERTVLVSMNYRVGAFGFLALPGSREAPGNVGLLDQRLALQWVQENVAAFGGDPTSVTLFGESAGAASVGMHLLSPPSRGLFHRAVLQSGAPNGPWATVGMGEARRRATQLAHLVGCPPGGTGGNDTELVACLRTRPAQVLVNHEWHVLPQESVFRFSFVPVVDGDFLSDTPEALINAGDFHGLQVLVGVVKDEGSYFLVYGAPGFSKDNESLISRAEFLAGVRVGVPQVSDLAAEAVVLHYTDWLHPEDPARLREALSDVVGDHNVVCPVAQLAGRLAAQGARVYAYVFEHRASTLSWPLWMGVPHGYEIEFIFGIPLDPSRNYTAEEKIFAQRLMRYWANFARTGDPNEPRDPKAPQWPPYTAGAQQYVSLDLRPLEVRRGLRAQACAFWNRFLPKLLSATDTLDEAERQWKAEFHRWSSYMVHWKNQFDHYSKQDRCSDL
Outline: (§4)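 Enzymatic hydrolysis at 5 mM compound in barbital buffer at 25°C for 20 min, pH 7.3-7.6. AChE at 0.083 U/ml or BuChE at 0.017 U/ml. Ester cleavage followed as pH change calibrated against acrylic acid. Mean ± SEM of three experiments.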

[16] = Stability in chloroform-d by NMR spectroscopy; assay type: physicochemical
[17] = target: Cholinesterase (Homo sapiens, UniProt P06276); assay: Stability of the compound assessed as butyrylcholine esterase (unknown origin)-mediated hydrolysis at 5 X 10^-3 M; assay type: ADME; conditions: 5000 µM; outline: as §4
Sequence of Cholinesterase (P06276 whole entry): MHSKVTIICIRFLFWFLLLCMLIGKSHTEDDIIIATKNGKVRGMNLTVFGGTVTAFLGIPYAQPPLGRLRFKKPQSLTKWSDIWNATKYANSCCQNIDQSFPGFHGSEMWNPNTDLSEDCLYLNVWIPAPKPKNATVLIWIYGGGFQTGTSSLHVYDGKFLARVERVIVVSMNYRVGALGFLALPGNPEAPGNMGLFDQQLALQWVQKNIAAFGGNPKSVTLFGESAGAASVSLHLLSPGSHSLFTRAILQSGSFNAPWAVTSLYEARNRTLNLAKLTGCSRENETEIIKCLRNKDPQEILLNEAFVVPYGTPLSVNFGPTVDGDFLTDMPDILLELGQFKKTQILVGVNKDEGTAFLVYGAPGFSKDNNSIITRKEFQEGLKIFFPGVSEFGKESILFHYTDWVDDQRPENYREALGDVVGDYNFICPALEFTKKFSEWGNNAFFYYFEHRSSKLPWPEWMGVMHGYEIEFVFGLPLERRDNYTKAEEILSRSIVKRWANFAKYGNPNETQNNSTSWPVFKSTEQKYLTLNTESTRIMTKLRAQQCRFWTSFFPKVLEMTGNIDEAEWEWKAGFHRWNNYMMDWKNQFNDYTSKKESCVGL

[18] = target: T2, Choline O-acetyltransferase (Rattus norvegicus); assay: Reversible inhibition of Holtzman rat brain choline acetyltransferase using [1-14C-acetyl]-CoA as substrate at 5 X 10^-4 M incubated 20 mins prior to substrate addition measured after 30 mins by liquid scintillation counting analysis
Outline: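 Reversibility test at 5 × 10^-4 M inhibitor with enzyme varied from 10 to 30 mg acetone powder per ml. Rat brain extract preincubated 20 min at 37°C, then [14C]acetyl-CoA radioassay for 30 min with scintillation counting. Mean of three experiments ± SEM.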

[19] = Half life of the compound auto-hydrolysis at 5 X 10^-3 M at pH 7.4; assay type: physicochemical; conditions: buffer; outline: as §3
[20] = tested on: Lithobates pipiens; assay: Inhibition of choline acetyltransferase in frog sciatic nerve-gastrocnemius muscle assessed as blockade of electrically stimulated muscle contraction after 3 hrs; assay type: tissue-based; outline: as §2

| IC50 [1] [µM] | SMILES | ED50 [2] [×10⁻⁴ M] | inhibition [3] | Stability [4] | inhibition [5] | Stability [6] | pKa [7] | inhibition [8] | Stability [9] | inhibition [10] | inhibition [11] | IC50 [12] [µM] | Stability [13] | Drug degradation [14] [×10⁻⁸ mol/min] | Drug degradation [15] [×10⁻⁸ mol/min] | Stability [16] | Drug degradation [17] [×10⁻⁸ mol/min] | inhibition [18] | half-life at 5000 µM [19] [h] | ED50 [20] [×10⁻⁴ M] |
| --- | --- | --- | --- | --- | --- | --- | --- | --- | --- | --- | --- | --- | --- | --- | --- | --- | --- | --- | --- | --- |
| < 200 | C=CC(=O)O [ACRYLIC ACID] |  |  |  |  |  |  |  |  |  |  |  |  |  |  |  |  |  |  |  |
|  | C=CC(=O)OCCN(C)C | 1.21 | Active | Stable | Active | Stable | 8.6 | Active | Stable | inactive | Active | 502 | Unstable | 1.75 | 0.07 | Stable | 0.06 | Active | 24 | 5.05 |
|  | CC(=O)OCC[N+](C)(C)C [ACETYLCHOLINE] |  |  |  |  |  |  |  |  |  |  |  |  | 1.75 | 1.46 |  | 6.57 |  |  |  |
